This is an account of results in PubChem BioAssay AID463170 (The Scripps Research Institute Molecular Screening Center, 2010).

Active and inactive are the calls of the source.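 Rule for the calls: active = fold change of 10 or more over vehicle in p21 reporter light; inactive = fold change below 10.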

In the assay the target is Cyclin-dependent kinase inhibitor 1 (Homo sapiens) (UniProt P38936). Description: p21 (CDKN1A) degradation inhibitors, late-stage follow-up, selectivity assay for Wee1 degradation inhibitor project, cell-based, HeLa, luciferase fusion, luminescence, powder samples (AID 463170). The following applies: at 0.1 µM, hits give high values. The method in brief: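 Test system – transfected HeLa cells with p21-luciferase fusion · Technique – luciferase luminescence from the p21 fusion reporter · Repeats – four replicate wells per compound · Schedule – 20 h compound treatment, 37 °C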
Chain of Cyclin-dependent kinase inhibitor 1 (Homo sapiens) (P38936 whole entry, looked up, the tested form may be a part): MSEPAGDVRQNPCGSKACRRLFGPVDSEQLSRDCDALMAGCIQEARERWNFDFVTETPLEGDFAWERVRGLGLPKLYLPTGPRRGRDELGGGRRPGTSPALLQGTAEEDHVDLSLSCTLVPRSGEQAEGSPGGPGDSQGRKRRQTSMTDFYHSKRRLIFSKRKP

As for `O=[N+]([O-])c1cccc2[nH]c(CNc3nc(N4CCOCC4)nc4c3ncn4-c3ccsc3)nc12`, the fold change is 3.41 (inactive).

On to `c1ccc2[nH]c(CNc3nc(N4CCOCC4)nc4c3ncn4-c3ccsc3)nc2c1`, for which the fold change is 2.23 (inactive).
